Test results as given in ChEMBL document CHEMBL3124926, “Identification of highly efficacious glucocorticoid receptor agonists with a potential for reduced clinical bone side effects” (J Med Chem, 2014).

Tests used:
[1] = molecular target: T1, Mineralocorticoid receptor (Homo sapiens, UniProt P08235); test: Competitive binding affinity to mineralocorticoid receptor (unknown origin) expressed in baculovirus-infected cell system after 1 hr by fluorescence polarization assay in presence of tetramethylrhodamine-labeled dexamethasone
T1 sequence (P08235 whole entry): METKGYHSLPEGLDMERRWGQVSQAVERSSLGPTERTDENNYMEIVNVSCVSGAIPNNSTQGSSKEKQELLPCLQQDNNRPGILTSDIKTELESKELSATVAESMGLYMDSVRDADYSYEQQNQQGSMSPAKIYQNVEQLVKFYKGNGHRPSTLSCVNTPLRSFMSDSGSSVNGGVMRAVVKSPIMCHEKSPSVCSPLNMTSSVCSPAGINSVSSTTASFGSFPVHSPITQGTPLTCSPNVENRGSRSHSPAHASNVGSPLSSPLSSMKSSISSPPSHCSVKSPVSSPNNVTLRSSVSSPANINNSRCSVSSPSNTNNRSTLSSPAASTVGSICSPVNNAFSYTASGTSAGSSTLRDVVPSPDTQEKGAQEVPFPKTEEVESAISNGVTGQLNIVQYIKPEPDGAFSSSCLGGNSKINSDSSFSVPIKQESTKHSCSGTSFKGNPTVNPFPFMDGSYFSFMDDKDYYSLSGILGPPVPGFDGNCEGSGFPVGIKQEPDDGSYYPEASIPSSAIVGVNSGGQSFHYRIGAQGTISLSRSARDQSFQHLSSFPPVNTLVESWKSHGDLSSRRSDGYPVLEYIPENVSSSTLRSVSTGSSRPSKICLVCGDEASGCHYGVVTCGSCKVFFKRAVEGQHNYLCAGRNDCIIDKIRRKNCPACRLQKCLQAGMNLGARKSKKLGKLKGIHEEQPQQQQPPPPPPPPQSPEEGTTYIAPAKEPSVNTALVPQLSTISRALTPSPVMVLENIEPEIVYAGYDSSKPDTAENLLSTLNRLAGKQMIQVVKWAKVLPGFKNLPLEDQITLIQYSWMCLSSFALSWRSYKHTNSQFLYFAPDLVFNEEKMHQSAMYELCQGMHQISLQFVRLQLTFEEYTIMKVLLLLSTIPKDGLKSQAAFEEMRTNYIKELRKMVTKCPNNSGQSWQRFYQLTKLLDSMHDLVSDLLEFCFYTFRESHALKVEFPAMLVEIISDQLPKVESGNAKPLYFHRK
Summary of the method: (§1)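 Lysates of baculovirus-infected insect cells co-expressing receptor with HSP-70, HSP-90 and p23 (GR diluted 300-fold, MR 17-fold). Probe 5 nM tetramethylrhodamine-dexamethasone in TES/KCl/molybdate/EDTA/CHAPS/glycerol/DTT buffer, pH 7.4, 1% DMSO. 1 h at room temperature in the dark; fluorescence polarization read (ex 550/em 580 nm). Background set with 2 μM dexamethasone. IC50 from duplicate 11-point curves, four-parameter fit, mean of at least two determinations.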

Glucocorticoid receptor [2] = molecular target: T2, Glucocorticoid receptor (Homo sapiens, UniProt P04150); test: Transrepression activity at glucocorticoid receptor in human fibroblasts assessed as inhibition of IL-1-induced IL-6 production after 18 to 24 hrs
T2 sequence (P04150 whole entry): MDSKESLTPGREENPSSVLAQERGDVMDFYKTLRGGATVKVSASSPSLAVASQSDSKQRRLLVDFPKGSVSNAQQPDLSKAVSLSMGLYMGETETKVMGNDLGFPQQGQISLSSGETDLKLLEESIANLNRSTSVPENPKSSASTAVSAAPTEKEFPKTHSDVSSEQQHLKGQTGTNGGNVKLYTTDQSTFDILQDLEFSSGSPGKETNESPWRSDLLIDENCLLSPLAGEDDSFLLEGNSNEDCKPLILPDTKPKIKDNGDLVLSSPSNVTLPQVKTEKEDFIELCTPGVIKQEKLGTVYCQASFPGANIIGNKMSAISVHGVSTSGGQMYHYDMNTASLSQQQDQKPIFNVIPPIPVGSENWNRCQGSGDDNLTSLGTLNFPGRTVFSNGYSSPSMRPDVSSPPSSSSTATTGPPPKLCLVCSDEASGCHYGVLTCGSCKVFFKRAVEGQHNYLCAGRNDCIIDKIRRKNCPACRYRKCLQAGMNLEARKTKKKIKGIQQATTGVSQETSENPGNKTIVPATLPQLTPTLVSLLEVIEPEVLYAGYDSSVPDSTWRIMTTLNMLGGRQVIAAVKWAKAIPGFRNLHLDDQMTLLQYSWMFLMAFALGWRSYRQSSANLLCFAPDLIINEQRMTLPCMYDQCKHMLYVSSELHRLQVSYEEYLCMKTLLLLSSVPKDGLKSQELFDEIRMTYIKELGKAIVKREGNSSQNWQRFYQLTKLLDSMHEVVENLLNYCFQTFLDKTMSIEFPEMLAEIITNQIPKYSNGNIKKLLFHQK
Summary of the method: (§2)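 Human foreskin fibroblasts grown in Iscove's medium with 10% charcoal/dextran-treated FBS, plated at 20000/well two days before. Medium replaced, then compound (0.4% DMSO final) and recombinant human IL-1 (1 ng/mL final) added. 18–24 h at 37 °C; IL-6 in medium quantified by electrochemiluminescence, DELFIA or ELISA. IC50 by four-parameter fit of duplicate 11-point curves. Efficacy relative to dexamethasone (100%); top concentration 2 μM.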

Progesterone receptor = molecular target: T3, Progesterone receptor (Homo sapiens, UniProt P06401); test: Competitive binding affinity to progesterone receptor (unknown origin) expressed in baculovirus-infected cell system after 1 hr by fluorescence polarization assay in presence of tetramethylrhodamine-labeled RU-486
T3 sequence (P06401 whole entry): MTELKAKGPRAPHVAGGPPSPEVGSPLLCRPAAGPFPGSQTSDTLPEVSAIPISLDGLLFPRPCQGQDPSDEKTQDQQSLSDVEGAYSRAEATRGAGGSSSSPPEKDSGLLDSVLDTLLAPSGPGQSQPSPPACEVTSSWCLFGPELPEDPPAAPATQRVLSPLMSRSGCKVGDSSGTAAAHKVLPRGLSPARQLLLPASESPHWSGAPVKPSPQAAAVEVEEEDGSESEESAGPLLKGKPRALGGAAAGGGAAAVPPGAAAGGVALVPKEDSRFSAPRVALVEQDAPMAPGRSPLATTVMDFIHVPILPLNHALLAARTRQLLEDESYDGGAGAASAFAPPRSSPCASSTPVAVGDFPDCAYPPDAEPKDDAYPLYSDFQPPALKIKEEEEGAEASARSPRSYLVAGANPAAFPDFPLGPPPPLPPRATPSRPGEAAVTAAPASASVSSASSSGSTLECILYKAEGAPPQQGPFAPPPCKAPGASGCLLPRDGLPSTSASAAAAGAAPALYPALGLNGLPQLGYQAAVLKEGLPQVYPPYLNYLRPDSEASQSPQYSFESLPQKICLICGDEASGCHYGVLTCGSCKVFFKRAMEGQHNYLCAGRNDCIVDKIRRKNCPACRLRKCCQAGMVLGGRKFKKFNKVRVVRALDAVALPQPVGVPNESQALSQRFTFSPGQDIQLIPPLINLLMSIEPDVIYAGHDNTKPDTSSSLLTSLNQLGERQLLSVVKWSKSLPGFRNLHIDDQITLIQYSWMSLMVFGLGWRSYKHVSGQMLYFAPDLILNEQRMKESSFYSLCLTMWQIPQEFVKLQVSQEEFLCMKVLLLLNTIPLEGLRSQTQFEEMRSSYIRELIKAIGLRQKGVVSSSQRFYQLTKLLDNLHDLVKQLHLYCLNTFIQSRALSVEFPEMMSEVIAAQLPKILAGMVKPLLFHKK
Summary of the method: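 PR from lysate of insect cells infected with receptor baculovirus alone, diluted 13-fold. Probe 5 nM tetramethylrhodamine-labeled RU-486 in pH 7.4 TES/KCl/molybdate buffer with 1% DMSO. 1 h at room temperature in the dark, then fluorescence polarization (ex 550/em 580 nm). Background set with 2 μM RU-486. IC50 from duplicate 11-point curves, four-parameter logistic fit, mean of at least two determinations.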

Glucocorticoid receptor [3] = molecular target: T2, Glucocorticoid receptor; test: Competitive binding affinity to glucocorticoid receptor (unknown origin) expressed in baculovirus-infected cell system after 1 hr by fluorescence polarization assay in presence of tetramethylrhodamine-labeled dexamethasone; summary of the method: as §1
[4] = molecular target: T4, Glucocorticoid receptor (Homo sapiens) (UniProt P04150); test: Transrepression activity at glucocorticoid receptor in human fibroblasts assessed as inhibition of IL-1-induced IL-6 production at 2 uM after 18 to 24 hrs relative to dexomethasone; summary of the method: as §2
T4 sequence (whole entry): T2 sequence (P04150 whole entry)

[5] = molecular target: T4, Glucocorticoid receptor (Homo sapiens); test: Agonist activity at glucocorticoid receptor in human […] cells assessed as suppression of vitamin D-induced osteocalcin production at 2 uM after 48 hrs by Gla-type osteocalcin ELISA relative to dexomethasone; type: cell-based
Summary of the method: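 MG-63 human osteosarcoma cells plated at 20000/well in DMEM/F-12 with 1% charcoal-filtered FBS and 10 μg/mL vitamin C. Medium refreshed next day, then vitamin D (10 nM final) added with compound (2 × 10−6 to 10−10 M), duplicates. Incubated 48 h at 37 °C; supernatant osteocalcin measured by Gla-type ELISA. Vitamin D-only wells = 100%. Max efficacy at 2 μM is relative to dexamethasone (100%).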

[6] = molecular target: T4, Glucocorticoid receptor (Homo sapiens); test: Agonist activity at glucocorticoid receptor in human HeLa cells transfected with luciferase gene linked to MMTV promoter assessed as induction of luciferase transactivation activity at 2 uM after 6 hrs by luminescence assay; type: cell-based
Summary of the method: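 HeLa cells stably carrying an MMTV-luciferase construct, plated the day before at 25000/well in DMEM with 3% FBS. Medium replaced, then compound added (0.2% DMSO final); 1 μM dexamethasone wells = 100% induction, vehicle = background. Incubated 6 h at 37 °C, 5% CO2. Luminescence read after lysis; activation expressed as % of positive control. Top concentration 2 μM.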

Row | Compound | IC50 [1] [nM] | IC50 (Glucocorticoid receptor [2]) [nM] | IC50 (Progesterone receptor) [nM] | IC50 (Glucocorticoid receptor [3]) [nM] | Emax [4] [%] | Emax [5] [%] | Emax [6] [%]
1 | CC(C)(C[C@@](O)(Cc1cc2ccncc2[nH]1)C(F)(F)F)c1cc(F)ccc1O | – | – | – | – | – | 68 | –
2 | COc1ccc(-c2cncnc2)cc1C(C)(C)C[C@@](O)(Cc1cc2ccncc2[nH]1)C(F)(F)F | – | – | – | – | – | 45 | –
3 | CC(C)(CC(O)(Cc1cc2ncncc2[nH]1)C(F)(F)F)c1ccccc1S(C)(=O)=O (racemic) | > 2000 | 21 | > 2000 | 24 | 92 | 43 | –
4 | Cc1ccc(F)cc1C(C)(C)CC(O)(Cc1cc2nc(-c3ccccc3)cnc2[nH]1)C(F)(F)F (configuration not stated) | > 2000 | 170 | > 2000 | 11 | 82 | – | –
5 | Cc1ccc(F)cc1C(C)(C)CC(O)(Cc1cc2nc(C(C)C)ncc2[nH]1)C(F)(F)F (racemic) | > 2000 | 560 | > 2000 | 26 | 50 | – | –
6 | COc1ccc(F)cc1C(C)(C)CC(O)(Cc1cc2ncncc2[nH]1)C(F)(F)F (racemic) | > 2000 | 21 | > 2000 | 9 | 85 | – | 5
7 | Cc1ccc(F)cc1C(C)(C)CC(O)(Cc1cc2nc(N3CCCC3)ncc2[nH]1)C(F)(F)F (racemic) | > 2000 | 130 | > 2000 | 18 | 76 | – | –
8 | CC(C)(CC(O)(Cc1cc2ncncc2[nH]1)C(F)(F)F)c1cc(F)cc2c1OCC2 (racemic) | 1300 | 24 | 1400 | 7 | 78 | 26 | –
9 | Cc1ccc(F)cc1C(C)(C)CC(O)(Cc1cc2nccnc2[nH]1)C(F)(F)F (racemic) | > 2000 | > 2000 | > 2000 | 57 | – | – | –
10 | CC(C)(CC(O)(Cc1cc2ncncc2[nH]1)C(F)(F)F)c1cccc(S(C)(=O)=O)c1 (racemic) | > 2000 | – | > 2000 | 840 | – | – | –

More lines, in order of falling IC50 [1], values ahead:

Row | IC50 [1] [nM] | IC50 (Glucocorticoid receptor [2]) [nM] | IC50 (Progesterone receptor) [nM] | IC50 (Glucocorticoid receptor [3]) [nM] | Emax [4] [%] | Emax [5] [%] | Emax [6] [%] | Compound
11 | 1150 | 11 | > 2000 | 7 | – | 42 | – | CC(C)(CC(O)(Cc1cc2ncncc2[nH]1)C(F)(F)F)c1cc(F)ccc1O (racemic)
12 | 1100 | 44 | > 2000 | 13 | 69 | – | – | Cc1ccccc1C(C)(C)CC(O)(Cc1cc2ncncc2[nH]1)C(F)(F)F (racemic)
13 | 170 | 15 | 1400 | 5 | 84 | – | – | Cc1ccc(F)cc1C(C)(C)CC(O)(Cc1cc2nc(N3CCOCC3)ncc2[nH]1)C(F)(F)F (racemic)
14 | 160 | 10 | 1450 | 4 | 82 | – | – | COc1ccc(F)cc1C(C)(C)CC(O)(Cc1cc2cncnc2[nH]1)C(F)(F)F (racemic)
15 | 83 | 5 | 490 | 3 | – | 81 | – | Cc1ccc(F)cc1C(C)(C)CC(O)(Cc1cc2cnncc2[nH]1)C(F)(F)F (racemic)
